Data reported in PMC3306454 (ACS Chemical Biology, 2012).
Several values for one entry are separate records, joined by “and”; a condition that tells them apart may be missing. Identical values can stand only once. Entries after “also recorded” stand apart in the source; their conditions may differ.

Key:
[1] = tested on: RNA 1×1 nucleotide internal loops and fully paired RNA; assay: Competition dialysis, binding selectivity; details: 1 µM ligand, 1.6 µM RNA, 24 h
In short: (§1)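 RNAs were run-off transcribed, carried internal loops in a GNRA-hairpin cassette with a fully paired control, and were PAGE-purified. They were folded by heating at 60 °C for 5 min, then slow cooling. Dialysis units with 1.6 μM RNA stood against 1 μM ligand in buffer (8 mM NaH2PO4, 185 mM NaCl, 1 mM EDTA, pH 7.2), stirred 200 rpm, 24 h, 20–22 °C. SDS was added (1% final); Ct was measured spectrophotometrically; Cb = Ct − Cf.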

[2] = target: RNA 5’CAG/3’GUC (fully paired RNA); assay: Fluorescence anisotropy direct binding assay; details: read-out: Dissociation constant, 5’CAG/3’GUC
In short: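 The RNA was made by run-off transcription and PAGE-purified, then folded by heating at 60 °C. Anisotropy was read at ex 368 nm and em 500 nm. Kd came from a quadratic binding fit of anisotropy versus RNA concentration.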

[3] = target: RNA containing the 5’CAG/3’GAC motif; assay: Fluorescence anisotropy direct binding assay; details: read-out: Dissociation constant, 5’CAG/3’GAC
In short: (§2)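 RNA was titrated into 50 nM fluorescent test compound in Affinity Buffer (20 mM HEPES pH 7.5, 5 mM KCl, 150 mM NaCl, 1 mM MgCl2), equilibrating 5 min between additions. Anisotropy was read at ex 368 / em 500 nm and plotted against RNA concentration. Kd came from a quadratic binding equation fit.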

[4] = tested on: RNA containing 5’CUG/3’GUC; assay: Fluorescence anisotropy direct binding assay
In short: as §2

[5] = tested on: RNA containing 5’CGG/3’GGC; assay: Fluorescence anisotropy direct binding assay
In short: as §2

RNA 5’CCG/3’GCG = assay: Fluorescence anisotropy direct binding assay
In short: as §2

[6] = tested on: RNA displaying 5’CAG/3’GAC motif; assay: Optical melting experiments; type: binding; details: for ΔTm (1 equiv.): one equivalent of ligand; for ΔTm (2 equiv.): two equivalents of ligand
In short: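 RNA in Affinity Buffer was denatured at 90 °C and cooled to 15 °C, with ligand at 1 or 2 equivalents. Absorbance at 260 nm was recorded against temperature at 1 °C/min. Tm was calculated as ΔH°×1000/ΔS° − 273.15.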

RNA 5’CAG/3’GCC = assay: Competition dialysis; type: binding; details: bound ligand relative to amount of RNA target
In short: as §1

RNA 5’CAG/3’GAC = assay: Competition dialysis; type: binding; details: bound ligand relative to amount of RNA target
In short: as §1

[7] = tested on: HD patient-derived fibroblasts expressing r(CAG)69; assay: RT-PCR splicing assay in HD fibroblasts; type: cell-based, Human; details: for Effect on ATP2A1 splicing: initial screen, 100 µM, both cellular models
In short: (§3)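 Fibroblasts were grown in MEM with 10% FBS and nonessential amino acids. SK-N-MC cells, with or without stable r(CAG)74, were grown in DMEM with 10% FBS. At ~60% confluence they received test compound at 50–300 μM final (water for untreated) for 48 h. ~1 μg total RNA was reverse transcribed with random primers, followed by RT-PCR, 2% agarose and ethidium staining. Normal isoform fraction was the normal band over total; ≥6 experiments, two-tailed t test versus untreated.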

[8] = tested on: HD fibroblasts and neuroblastoma cellular models; assay: Cell morphology; type: cell-based, Human; details: for Toxicity as assessed by cell morphology: initial screen, 100 µM, both cellular models
In short: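 HD patient fibroblasts (r(CAG)69) and SK-N-MC neuroblastoma cells stably expressing r(CAG)74 were grown to ~60% confluence. Fresh medium with test compound was added: 100 μM for the screen, 50–300 μM for the dose series, water for untreated. Cells were kept 48 h, and microscopic images of cell morphology served as the toxicity estimate.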

r(CAG)12-MBNL1 complex = assay: TR-FRET assay, disruption of the r; type: biochemical
[9] = tested on: SK-N-MC neuroblastoma cells stably expressing r(CAG)74; assay: RT-PCR splicing assay in neuroblastoma; type: cell-based, Human
In short: as §3

[10] = tested on: normal neuroblastoma cell line / control cell lines that do not express r(CAG)exp; assay: RT-PCR splicing assay in control cell lines; type: cell-based, Human
In short: as §3

[11] = tested on: nuclear r(CAG)exp foci in HD-derived fibroblasts; assay: FISH of nuclear r; type: cell-based, Human
In short: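 Fibroblasts (HD line GM04281: r(CAG)17 and r(CAG)69 HTT alleles) at ~60% confluence were given test compound at 50−300 μM final, or water, for 48 h. Cells were fixed in 4% PFA/PBS at 4 °C, prehybridized (30% formamide, 2X SSC, 10 min), and hybridized with a 5′-Cy3, LNA-modified (CTG)6-CA probe. Washes were at 45 °C then 37 °C, and foci were imaged by fluorescence microscopy.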

[12] = neuroblastoma cells expressing r(CAG)74, 48 h

Structure (SMILES): CCN(CC)CCCC(C)Nc1c2ccc(Cl)cc2nc2ccc(OC)cc12 (stereo not drawn) [QNC, Quinacrine]
- Binding preference among RNAs [1]: prefers to bind 5’CAG/3’GCC

Structure (SMILES): Nc1ccc2cc3ccc(N)cc3nc2c1 [proflavin, Proflavin]
- Binding preference among RNAs [1]: little preference for binding to a fully paired RNA or any of the RNAs with 1×1 nucleotide internal loops

Structure (SMILES): Cn1cc(NC(=O)c2cc(NC(=O)CN=C(N)N)cn2C)cc1C(=O)NCCC(=N)N [NTSP, netropsin]
- Binding preference among RNAs [1]: slight preference for 5’CCG/3’GUC

Structure (SMILES): N=C(N)c1ccc(-c2cc3ccc(C(=N)N)cc3[nH]2)cc1 [DAPI, 4',6-diamidino-2-phenylindole]
- Kd [2]: > 3000 nM
- Kd [3]: 220 ± 60 nM
- Fold weaker binding to 5’CUG/3’GUC than to 5’CAG/3’GAC ([4]; fluorescence anisotropy): approximately 2.5 fold
- Kd ([4]; read-out: Dissociation constant, 5’CUG/3’GUC, direct binding assay): 550 ± 200 nM
- Fold weaker binding to 5’CGG/3’GGC than to 5’CAG/3’GAC ([5]; fluorescence anisotropy): approximately 2.5 fold
- Kd ([5]; read-out: Dissociation constant, 5’CGG/3’GGC, direct binding assay): 500 ± 100 nM
- Fold weaker binding to 5’CCG/3’GCC than to 5’CAG/3’GAC (RNA 5’CCG/3’GCG; fluorescence anisotropy): ~ 5 fold
- Kd (RNA 5’CCG/3’GCG; read-out: Dissociation constant, 5’CCG/3’GCG, direct binding assay): 990 ± 200 nM
- ΔTm (1 equiv.) [6]: 6 °C
- ΔTm (2 equiv.) [6]: 10 °C
- Binding preference among RNAs [1]: preferentially binds to 5’CAG/3’GAC and 5’CAG/3’GCC
- Binding stoichiometry to 5’CAG/3’GCC (RNA 5’CAG/3’GCC): stoichiometric amounts
- Binding stoichiometry to 5’CAG/3’GAC (RNA 5’CAG/3’GAC): stoichiometric amounts
- Effect on ATP2A1 splicing [7]: exacerbated splicing abnormalities of ATP2A1
- Toxicity as assessed by cell morphology [8]: strongest morphological changes

Structure (SMILES): CN(C)c1ccc2cc3ccc(N(C)C)cc3nc2c1 [AO, Acridine Orange]
- Binding preference among RNAs [1]: little preference for binding to a fully paired RNA or any of the RNAs with 1×1 nucleotide internal loops

Structure (SMILES): COc1cccc2c1C(=O)c1c(O)c3c(c(O)c1C2=O)C[C@@](O)(C(C)=O)C[C@@H]3O[C@H]1C[C@H](N)[C@H](O)[C@H](C)O1 [DNM, Daunomycin]
- Binding preference among RNAs [1]: prefers to bind 5’CCG/3’GAC

Structure (SMILES): N=C(N)Nc1ccc(OC(=O)c2ccc(NC(=N)N)cc2)cc1 [Compound D6, 4-guanidinophenyl 4-guanidinobenzoate]
- ΔTm (1 equiv.) [6]: 3 °C
- ΔTm (2 equiv.) [6]: 9 °C
- Fold more potent than the other compounds studied (r(CAG)12-MBNL1 complex; TR-FRET IC50): at least 20 fold
- IC50 (r(CAG)12-MBNL1 complex; pre-formed r(CAG)12-MBNL1 complex, TR-FRET): 3000 nM
- Concentration giving statistically significant improvement of NCOR2 mis-splicing ([7]; HD fibroblasts, 48 h): 100 to 300 µM and 50 to 300 µM
- Effect on ATP2A1 splicing [7]: most significantly improved ATP2A1 mis-splicing
- Effect on MAPT pre-mRNA splicing ([9]; neuroblastoma cell line expressing 74 r(CAG) repeats): slightly worsens the splicing of the MAPT pre-mRNA toward the DM-like phenotype
- Concentration giving statistically significant improvement of ATP2A1 splicing [9, 12]: 100 to 300 µM
- Concentration giving statistically significant improvement of NCOR2 splicing [9, 12]: 100 to 300 µM
- Effect on splicing of other tested transcripts ([10]; control cell lines that do not express toxic r(CAG)exp): does not affect the splicing
- Effect on MAPT pre-mRNA splicing ([10]; normal neuroblastoma cell line): more pronounced effect
- Effect on cell morphology ([8]; increasing concentration of D6): cell morphology is not affected
- Toxicity as assessed by cell morphology [8]: least amount of toxicity
- Effect on nuclear r(CAG)exp foci [11]: does not disrupt the formation of nuclear r(CAG)^exp foci; also recorded: does not significantly affect the number or the intensity of nuclear r(CAG)^exp foci

Structure (SMILES): COc1ccc2nc3cc(Cl)ccc3c(N)c2c1 [ACMA, 9-amino-6-chloro-2-methoxy acridine]
- Binding preference among RNAs [1]: binds preferentially to the fully paired RNA and the RNA displaying 5’CCG/3’GCC

Structure (SMILES): O=C1c2c(O)ccc(O)c2C(=O)c2c(NCCNCCO)ccc(NCCNCCO)c21 [MTX, Mitoxantrone]
- Binding preference among RNAs [1]: slight preference for 5’CCG/3’GAC while it discriminates against 5’CUG/3’GCC
